Measured values as given in ChEMBL document CHEMBL3244370, “Synthesis, metabolism, and antitumor activity of deuterated analogues of 1-(2-chloroethyl)-3-cyclohexyl-1-nitrosourea” (J Med Chem, 1978).

Legend:
[1] = test system: Liver microsome; assay: Retention time in Wistar rat liver microsomes at 50 ug/ml after 10 mins by HPLC analysis; type: ADME
Method in brief: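 Liver microsomes from phenobarbital-pretreated male Wistar rats (protein 2.1 mg/mL), with an NADPH-generating system (NADP, glucose 6-phosphate, MgCl2, G6P dehydrogenase) in 0.1 M phosphate pH 7.4. Incubated under oxygen at 37 °C for 10 min, then extracted with hexane. OH-CCNU isomers resolved by analytical HPLC using n-heptane–dichloromethane–propan-2-ol (960:63:35) at 1.9 mL/min; elution times recorded.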

[2] = test system: Liver microsome; assay: Drug metabolism in Wistar rat liver microsomes assessed as recovered CCNU level at 2.8 mg after 10 mins by HPLC analysis; type: ADME; conditions: in vitro
Method in brief: (§1)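 Microsomes from phenobarbital-pretreated male Wistar rat liver (protein 2.1 mg/mL) in 0.1 M phosphate pH 7.4 with NADP, glucose 6-phosphate, MgCl₂ and G6PDH. Incubated under O₂ at 37 °C for 10 min; 2.8 mg (12 μmol) substrate in 20 mL total. Hexane extraction, then silica HPLC quantification of residual CCNU and OH-CCNU isomers.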

[3] = Antitumor activity against mouse TLX5 cells allografted in mouse assessed as increase in host survival time at 10 mg/kg relative to control; type: functional, TLX-5
[4] = Drug metabolism in Wistar rat liver microsomes at 50 ug/ml after 2.5 mins; type: ADME; conditions: read-out: Drug metabolism
Method in brief: (§2)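 Equimolar CCNU and CCNU-d10, each 50 μg/mL (0.21 mM), co-incubated at 37 °C under O₂ with phenobarbital-induced male Wistar rat liver microsomes plus NADPH-generating system in 0.1 M phosphate pH 7.4. Duplicate 1 mL samples taken at intervals into hexane containing CCNU-d4 internal standard. Residual drug measured by 12 eV mass spectrometry. Heat-inactivated microsomes used as control.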

[5] = Antitumor activity against mouse TLX5 cells allografted in mouse assessed as increase in host survival time at 40 mg/kg relative to control; type: functional, TLX-5
[6] = Antitumor activity against mouse TLX5 cells allografted in mouse assessed as increase in host survival time at 20 mg/kg relative to control; type: functional, TLX-5
[7] = Drug metabolism in Wistar rat liver microsomes at 50 ug/ml after 10 mins; type: ADME; conditions: read-out: Drug metabolism; method in brief: as §2
[8] = test system: Liver microsome; assay: Drug metabolism in Wistar rat liver microsomes assessed as recovered total OH-CCNU derivatives level at 2.8 mg after 10 mins by HPLC analysis; type: ADME; conditions: in vitro; method in brief: as §1
[9] = Antitumor activity against mouse TLX5 cells allografted in mouse assessed as increase in host survival time at 160 mg/kg relative to control; type: functional, TLX-5
[10] = Drug metabolism in Wistar rat liver microsomes at 50 ug/ml after 20 mins; type: ADME; conditions: read-out: Drug metabolism; method in brief: as §2
[11] = Antitumor activity against mouse TLX5 cells allografted in mouse assessed as increase in host survival time at 80 mg/kg relative to control; type: functional, TLX-5
[12] = Drug metabolism in Wistar rat liver microsomes at 50 ug/ml after 5 mins; type: ADME; conditions: read-out: Drug metabolism; method in brief: as §2
[13] = Antitumor activity against mouse TLX5 cells allografted in mouse assessed as increase in host survival time at 5 mg/kg relative to control; type: functional, TLX-5
[14] = test system: W256; assay: Antitumor activity against 0.25 ug/ml compound treated rat Walker 256 cells allografted in rat assessed as increase of host survival time cells incubated for 2 hrs with NADPH prior to animal injection; type: functional
[15] = test system: W256; assay: Antitumor activity against 1 ug/ml compound treated rat Walker 256 cells allografted in rat assessed as increase of host survival time cells incubated for 2 hrs with rat liver microsomes and NADPH prior to animal injection; type: functional
[16] = test system: W256; assay: Antitumor activity against 1 ug/ml compound treated rat Walker 256 cells allografted in rat assessed as increase of host survival time cells incubated for 2 hrs with NADPH prior to animal injection; type: functional
[17] = test system: W256; assay: Antitumor activity against 0.5 ug/ml compound treated rat Walker 256 cells allografted in rat assessed as increase of host survival time cells incubated for 2 hrs with NADPH prior to animal injection; type: functional
[18] = test system: W256; assay: Antitumor activity against 4 ug/ml compound treated rat Walker 256 cells allografted in rat assessed as increase of host survival time cells incubated for 2 hrs with rat liver microsomes and NADPH prior to animal injection; type: functional
[19] = test system: W256; assay: Antitumor activity against 0.25 ug/ml compound treated rat Walker 256 cells allografted in rat assessed as increase of host survival time cells incubated for 2 hrs with rat liver microsomes and NADPH prior to animal injection; type: functional
[20] = test system: W256; assay: Antitumor activity against 4 ug/ml compound treated rat Walker 256 cells allografted in rat assessed as increase of host survival time cells incubated for 2 hrs with NADPH prior to animal injection; type: functional
[21] = test system: W256; assay: Antitumor activity against 0.5 ug/ml compound treated rat Walker 256 cells allografted in rat assessed as increase of host survival time cells incubated for 2 hrs with rat liver microsomes and NADPH prior to animal injection; type: functional

Work on `O=NN(CCCl)C(=O)N[C@H]1CC[C@@H](O)CC1` yielded a Retention_time [1] of 9.6 min.

Work on `[2H]C1([2H])C(NC(=O)N(CCCl)N=O)C([2H])([2H])C([2H])([2H])C([2H])([2H])C1([2H])[2H]` yielded a Drug metabolism [2] of 498 µg, an Activity [3] of 20% and a metabolised at 2.5 min, 50 ug/ml [4] of 16.1%. The Activity [5] was 217%, the Activity [6] was 42% and the metabolised at 10 min, 50 ug/ml [7] was 69.5%. For the same compound, the Drug metabolism [8] was 911 µg, the Activity [9] was -28% and the metabolised at 20 min, 50 ug/ml [10] was 91.9%. For the same compound, the Activity [11] was -22% and the metabolised at 5 min, 50 ug/ml [12] was 38.3%.

With `[2H]C1([2H])CCCC([2H])([2H])C1NC(=O)N(CCCl)N=O` the Drug metabolism [2] was 272 µg, the Activity [3] was 63.6% and the Activity [5] was 178.7%. The Activity [6] was 79.7%, the Drug metabolism [8] was 1089 µg and the Activity [13] was -5.1%. The Activity [9] was -21.3% and the Activity [11] was -9.1%.

Work on `O=NN(CCCl)C(=O)N[C@H]1CCCC[C@@H]1O` yielded a Retention_time [1] of 3.8 min.

`O=NN(CCCl)C(=O)N[C@H]1CC[C@H](O)CC1` gave a Retention_time [1] of 16.9 min.

Compound `O=NN(CCCl)C(=O)N[C@H]1CCCC[C@H]1O` has a Retention_time [1] of 2.8 min.

`O=NN(CCCl)C(=O)N[C@H]1CCC[C@@H](O)C1` gave a Retention time [1] of 7.8 min.

`O=NN(CCCl)C(=O)NC1CCCCC1` [LOMUSTINE] gave an Activity [14] of 9%, an Activity [15] of 145% and an Activity [3] of 54%. For the same compound, the metabolised at 2.5 min, 50 ug/ml [4] was 26.8%, the Activity [16] was 64% and the Activity [17] was 60%. For the same compound, the Activity [5] was 76.8%, the Activity [6] was 69.6% and the Survival [18] was 30 days. It also gave a metabolised at 10 min, 50 ug/ml [7] of 72.5%, a Drug metabolism [8] of 1230 µg and an Activity [13] of 1%. It also gave an Activity [9] of -31.4%, a metabolised at 20 min, 50 ug/ml [10] of 91.8% and an Activity [19] of 21%. It also gave an Activity [11] of -23.3%, a metabolised at 5 min, 50 ug/ml [12] of 47.9% and a Survival [20] of 30 days. It also gave an Activity [21] of 106%.

Compound `O=NN(CCCl)C(=O)N[C@H]1CCC[C@H](O)C1` has a Retention time [1] of 7.1 min.

`[2H]C1([2H])CC(NC(=O)N(CCCl)N=O)CC([2H])([2H])C1([2H])[2H]` gave a Drug metabolism [2] of 538 µg, an Activity [3] of 38.1% and an Activity [5] of 81.4%. It also gave an Activity [6] of 95.8%, a Drug metabolism [8] of 994 µg and an Activity [13] of 38.1%. It also gave an Activity [9] of -32% and an Activity [11] of -7.3%.
